From ChEMBL document CHEMBL4665824, “Characterization and Discovery of a Selective Small-Molecule Modulator of Mitochondrial Complex I Targeting a Unique Binding Site” (J Med Chem, 2020)
Active and inactive are the calls of the source. The calls are words filed in the database; no cut-off is given here.

Assays:
MC65 [1] = assay: Inhibition of mitochondrial complex 1 in human MC65 cells assessed as inhibition of ROS production incubated for 48 hrs by mitoSOX fluorescence based flow cytometry; type: cell-based
Method in brief: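 MC65 cells in Opti-MEM (1.6×10^6/well) incubated with compound at 37 °C for 48 h, with or without tetracycline. Collected into HBSS and stained with mitoSOX (2.5 μM) 20 min at 37 °C. Washed twice, then mean fluorescence intensity read by flow cytometry.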

MC65 [2] = assay: Inhibition of mitochondrial complex 1 in human MC65 cells assessed as inhibition of antimycin A-induced ROS production at 1 to 3 uM incubated for 12 hrs by mitoSOX fluorescence based flow cytometry; type: cell-based; settings: dose microM 1-3, time 12.0 hrs
SH-SY5Y [3] = assay: Inhibition of mitochondrial complex 1 in human SH-SY5Y cells assessed as inhibition of MPP+-induced mitochondrial depolarization incubated for 24 hrs by fluorescence based assay; type: cell-based
Method in brief: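 SH-SY5Y cells (4×10^5 per well) were co-treated with compound and MPP+ (30 μM) for 24 h at 37 °C. TMRM was then added to 100 nM final for 30 min. Cells were trypsinized, pelleted, resuspended in PBS, and membrane potential fluorescence was read by flow cytometry.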

Cortical neuron [4] = assay: Inhibition of mitochondrial complex 1 in mouse cortical neurons assessed as inhibition of MPP+-induced mitochondrial depolarization incubated for 24 hrs by fluorescence based assay
Method in brief: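 Primary cortical neurons from E15.5 C57BL/6J embryos (DIV 14; 5×10^4 cells/well) were given compound plus MPP+ for 24 h. They were then loaded with TMRM (1 μM final, 30 min) and washed twice with PBS. Dye was released with 50% DMSO/0.5% Triton in water and read at Ex/Em 548/574 nm.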

SH-SY5Y [5] = assay: Inhibition of mitochondrial complex 1 in human SH-SY5Y cells assessed as inhibition of MPP+-induced mitochondrial depolarization in presence of 10 uM trolox incubated for 24 hrs by fluorescence based assay; type: cell-based
Method in brief: (§1)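 SH-SY5Y cells (4×10^5/well) treated with compound, NAC (10 μM) or trolox (10 μM) plus MPP+ (30 μM) for 24 h. TMRM added at 100 nM final for 30 min. Cells trypsinized, resuspended in PBS and read by flow cytometry.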

SH-SY5Y [6] = assay: Inhibition of mitochondrial complex 1 in human SH-SY5Y cells assessed as inhibition of MPP+-induced mitochondrial depolarization in presence of 10 uM NAC incubated for 24 hrs by fluorescence based assay; type: cell-based; method in brief: as §1
MC65 [7] = assay: Effect on mitochondrial membrane potential in human MC65 cells at 0.3 to 1 uM incubated for 48 hrs by flow cytometry; type: functional, cell-based; settings: dose microM 0.3-1, time 48.0 hrs
MC65 [8] = assay: Effect on ATP content in human MC65 cells at 0.1 to 1 uM incubated for 48 hrs; type: functional, cell-based; settings: dose microM 0.1-1, time 48.0 hrs
Mus musculus [9] = species: Mus musculus; assay: Inhibition of mitochondrial complex 1 in permeabilized mouse brain mitochondria assessed as reduction in ROS production at 2 to 6 uM incubated for 1 hr in presence of NADH by Amplex Red and horseradish peroxidase based assay; settings: dose microM 2-6, time 1.0 hrs
Method in brief: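 Permeabilized mouse brain mitochondria (0.1 mg protein/ml) were pretreated with compound for 1 h at 30 °C. H2O2 release was triggered with NADH (10 μM) and detected by Amplex Red (50 μM) oxidation with HRP (0.1 U/ml) at Ex/Em 530/590 nm. Output was calibrated against an H2O2 standard curve (linear to 2 μM). N=6, mean ± SEM, Student t-test.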

Mus musculus [10] = species: Mus musculus; assay: Inhibition of mitochondrial complex 1 in C57BL/6 mouse cerebral cortex mitochondria assessed as modulation of maximal rate of ADP-stimulated respiration of pyruvate at 2 uM
Method in brief: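 Mitochondria isolated from C57BL/6 mouse cerebral cortex (N=6) with vehicle or 2 μM compound. Oxygen consumption measured by Clark-type electrode at 30 °C with pyruvate/malate (20/5 mM) or succinate (20 mM). ADP-stimulated (state 3) and state 4 rates recorded; RCR taken as state 3/state 4, with ADP/O also derived.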

Mus musculus [11] = species: Mus musculus; assay: Inhibition of mitochondrial complex 2 in C57BL/6 mouse cerebral cortex mitochondria assessed as modulation of maximal rate of ADP-stimulated respiration of succinate at 2 uM
Mus musculus [12] = species: Mus musculus; assay: Inhibition of mitochondrial complex 1 in C57BL/6 mouse cerebral cortex mitochondria assessed as reduction in ETC enzymatic activity at 2 uM relative to control
Method in brief: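 Detergent-solubilized mouse brain mitochondria (N=6) treated with 2 μM compound, then electron transport chain enzyme activities determined.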

[13] = Inhibition of mitochondrial complex 1 in 5 months old transgenic AD mouse model assessed as suppression of maximal rate of ADP-stimulated respiration of pyruvate at 50 mg/kg, po dosed 5 times/week for 2 weeks; type: functional; settings: 336 h
Mus musculus [14] = assay: Inhibition of mitochondrial complex 1 in 5 months old transgenic AD mouse model assessed as suppression of state 3 respiration of pyruvate at 50 mg/kg, po dosed 5 times/week for 2 weeks; type: functional, organism-based
Mus musculus [15] = assay: Effect on respiratory control ratio in 5 months old transgenic AD mouse model at 50 mg/kg, po dosed 5 times/week for 2 weeks; type: functional, organism-based
Mus musculus [16] = assay: Effect on ADP/O ratio in 5 months old transgenic AD mouse model at 50 mg/kg, po dosed 5 times/week for 2 weeks; type: functional, organism-based
[17] = Inhibition of mitochondrial complex 1 in 10 months old transgenic AD mouse model assessed as suppression of maximal rate of ADP-stimulated respiration of pyruvate at 50 mg/kg, po QD for 8 weeks; type: functional; settings: 1344 h
Mus musculus [18] = assay: Inhibition of mitochondrial complex 1 in 10 months old transgenic AD mouse model assessed as suppression of state 3 respiration of pyruvate at 50 mg/kg, po QD for 8 weeks; type: functional, organism-based
Mus musculus [19] = assay: Effect on respiratory control ratio in 5 months old transgenic AD mouse model in presence of pyruvate and malate at 50 mg/kg, po dosed 5 times/week for 2 weeks (4.1 +/- 0.7); type: functional
[20] = Effect on ADP/O ratio in 5 months old transgenic AD mouse model in presence of pyruvate and malate at 50 mg/kg, po dosed 5 times/week for 2 weeks (2.6 +/- 0.2); type: functional
Mus musculus [21] = assay: Effect on respiratory control ratio in 5 months old transgenic AD mouse model in presence of succinate at 50 mg/kg, po dosed 5 times/week for 2 weeks (2.5 +/- 0. 2); type: functional
[22] = Effect on ADP/O ratio in 5 months old transgenic AD mouse model in presence of succinate at 50 mg/kg, po dosed 5 times/week for 2 weeks (1.4 +/- 0.1); type: functional
Cerebral cortex [23] = assay: Effect on ADP/O ratio in C57BL/6 mouse cerebral cortex mitochondria at 2 uM (reference value: 2.9)
Cerebral cortex [24] = assay: Effect on respiratory control ratio in C57BL/6 mouse cerebral cortex mitochondria at 2 uM (reference value: 5.3)
MC65 [25] = assay: Inhibition of mitochondrial complex 1 in human MC65 cells assessed as inhibition of rotenone-induced ROS production by measuring ROS production rate at 1 uM incubated for 12 hrs by mitoSOX fluorescence based flow cytometry (reference value: 8.3 RFU/min)
Cortical neuron [26] = assay: Inhibition of mitochondrial complex 1 in mouse cortical neurons assessed as inhibition of rotenone-induced ROS production by measuring ROS production rate at 1 uM incubated for 12 hrs by mitoSOX fluorescence based flow cytometry (Rvb =3.3 RFU/min)

Question: For `COc1ccc2[nH]cc(CCNC(=O)CC(=O)CCc3ccc(O)cc3)c2c1`, which inhibition (MC65 [1]) is on record?
Answer: Its inhibition is “Dose-dependent effect”.

Question: And the inhibition (MC65 [2])?
Answer: Its inhibition is “inactive”.

Question: And the inhibition (SH-SY5Y [3])?
Answer: Its inhibition is “Dose-dependent effect”.

Question: And the inhibition (Cortical neuron [4])?
Answer: Its inhibition is “Dose-dependent effect”.

Question: What about the inhibition (SH-SY5Y [5]) of the same compound?
Answer: The inhibition was “Active”.

Question: And the inhibition (SH-SY5Y [6])?
Answer: The inhibition was “Active”.

Question: And the Activity (MC65 [7])?
Answer: Its Activity is “inactive”.

Question: What about the Activity (MC65 [8]) of the same compound?
Answer: The Activity was “inactive”.

Question: And the inhibition (Mus musculus [9])?
Answer: The inhibition was “Active”.

Question: What about the inhibition (Mus musculus [10]) of the same compound?
Answer: The inhibition was “Active”.

Question: What about the inhibition (Mus musculus [11]) of the same compound?
Answer: The inhibition was “inactive”.

Question: And the inhibition (Mus musculus [12])?
Answer: The inhibition was 20%.

Question: What about the inhibition in vivo at 50 mg/kg [13] of the same compound?
Answer: The inhibition in vivo at 50 mg/kg was 9%.

Question: And the inhibition (Mus musculus [14])?
Answer: The inhibition was “Active”.

Question: And the Activity (Mus musculus [15])?
Answer: The Activity was “inactive”.

Question: And the Activity (Mus musculus [16])?
Answer: The Activity was “inactive”.

Question: And the inhibition in vivo at 50 mg/kg [17]?
Answer: The inhibition in vivo at 50 mg/kg was 25%.

Question: What about the inhibition (Mus musculus [18]) of the same compound?
Answer: The inhibition was “Active”.

Question: And the Ratio (Mus musculus [19])?
Answer: Its Ratio is 4.2.

Question: What about the Ratio [20] of the same compound?
Answer: Its Ratio is 2.6.

Question: What about the Ratio (Mus musculus [21]) of the same compound?
Answer: Its Ratio is 2.7.

Question: What about the Ratio [22] of the same compound?
Answer: Its Ratio is 1.3.

Question: And the Ratio (Cerebral cortex [23])?
Answer: The Ratio was 3.1.

Question: And the Ratio (Cerebral cortex [24])?
Answer: Its Ratio is 4.7.

Question: What about the Activity (MC65 [25]) of the same compound?
Answer: Its Activity is 5.8 RFU/min.

Question: And the Activity (Cortical neuron [26])?
Answer: Its Activity is 2 RFU/min.
